In brackets after ≈: the same amount, converted by molar mass. Activity calls are given as the source filed them. The rule behind the calls is not given here.
How the values were obtained:
Pseudomonas aeruginosa [1] = assay: Antimicrobial activity against Pseudomonas aeruginosa PAO1 infected in Caenorhabditis elegans glp-4(bn2) assessed as reduction in CFU at 250 ug/ml by serial dilution method; format: functional, organism-based
Outline: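 Infected worms (PAO1, 12 h on PGS agar) moved to E. coli OP50 plates with inhibitor; at 24, 48, 72 and 96 h, 10 live worms washed three times in M9 with 1 mM sodium azide, disrupted with 1.0 mm silicon carbide beads by vortexing 1 min, debris pelleted, lysate serially diluted and plated on PIA for cfu. Uninfected and untreated infected worms as controls.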

[2] = Binding affinity to Pseudomonas aeruginosa apo Heme oxygenase expressed in Escherichia coli BL21(DE3) assessed as decrease in tryptophan fluorescence
Outline: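 Apo-HemO held at 1 μM in 20 mM Tris-HCl (pH 7.5), titrated with inhibitor 0.05−500 μM. Excitation 295 nm, emission scanned 300−500 nm; fluorescence decrease at 330 nm used in 1/ΔA vs 1/[I] reciprocal plot, slope giving KD. Mean of three separate experiments.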

Pseudomonas aeruginosa [3] = assay: Binding affinity to Pseudomonas aeruginosa apo Heme oxygenase expressed in Escherichia coli BL21(DE3) after 4 hrs by STD-NMR analysis
Outline: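 STD-NMR at 25 °C, 500 MHz: inhibitor-saturated solution (50 mM sodium phosphate, 100 mM NaCl, D2O, pH 7.4, stood about 4 h, centrifuged) mixed with 3−4 μM HemO; inhibitor about 5 mM by TSP reference. Selective saturation 2 s via 50 ms Gaussian pulses; repeated with 10 s interscan delay. Strongest-saturated proton set to 100%.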

Pseudomonas aeruginosa [4] = assay: Antimicrobial activity against Pseudomonas aeruginosa PAO1 infected in Caenorhabditis elegans glp-4(bn2) assessed as increase in host lifespan at 250 ug/ml; format: functional, organism-based
Outline: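 Synchronized glp-4(bn2) young adults (30) exposed 12 h to P. aeruginosa PAO1 lawn on PGS agar (peptone, NaCl, glucose, 0.15 M sorbitol), washed in M9, reseeded on E. coli OP50 PGS-agar plates containing inhibitor. Viability scored daily; death taken as no response to touch. Average of three experiments.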

Pseudomonas aeruginosa [5] = assay: Antimicrobial activity against Pseudomonas aeruginosa WR5; format: functional
Outline: (§1)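 Strains grown from single colony 8 h at 37 °C in LB, diluted to OD600 0.05, incubated in LB alone or with 250−1500 μM compound. OD600 read at 6, 12 and 24 h, blank with matching inhibitor concentration subtracted. MIC50 averaged from three separate experiments.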

Pseudomonas aeruginosa [6] = assay: Binding affinity to Pseudomonas aeruginosa apo Heme oxygenase expressed in Escherichia coli BL21(DE3) assessed as shift in specific resonance at 4.2 mM after 2 hrs by chemical shift NMR analysis
Outline: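 15N-labeled apo-HemO at 1.2 mM (50 mM phosphate, 100 mM KCl, 95% H2O/5% D2O) with inhibitor at 0, 0.7, 1.05, 2.1 or 4.2 mM; inhibitor dissolved into protein 2 h at room temperature, centrifuged. 1H−15N TROSY-HSQC at 25 °C; combined shift Δppm = sqrt(ΔδHN² + (0.2·ΔδN)²).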

Pseudomonas aeruginosa [7] = assay: Antimicrobial activity against Pseudomonas aeruginosa PAO1; format: functional; outline: as §1
Pseudomonas aeruginosa [8] = assay: Antimicrobial activity against Pseudomonas aeruginosa FRD1; format: functional; outline: as §1

Activity (Pseudomonas aeruginosa [3]) | MIC50 (Pseudomonas aeruginosa [5]) [µg/mL] | Activity (Pseudomonas aeruginosa [6]) | MIC50 (Pseudomonas aeruginosa [7]) [µg/mL] | MIC50 (Pseudomonas aeruginosa [8]) [µg/mL] | SMILES | Activity (Pseudomonas aeruginosa [1]) | Kd [2] [µM] | Activity (Pseudomonas aeruginosa [4])
Active | 210 (≈ 1020 µM) | Active | 250 (≈ 1220 µM) | 190 (≈ 926 µM) | CN(C)c1ccc(/C=N/NC(=N)N)cc1 | Active | 31.2 | Active
Active | 1100 (≈ 3900 µM) | Active | 1200 (≈ 4250 µM) | 950 (≈ 3370 µM) | O=C(O)/C=C/C(=O)Nc1ccc(Nc2ccccc2)cc1 |  | 18.4 | Active
 | 800 (≈ 2820 µM) |  | 1000 (≈ 3530 µM) | 750 (≈ 2650 µM) | O=C(O)/C=C/C(=O)Nc1ccc(Oc2ccccc2)cc1 |  | 29.3 | 

Reference: ChEMBL document CHEMBL2331541, “Small molecule antivirulents targeting the iron-regulated heme oxygenase (HemO) of P. aeruginosa” (J Med Chem, 2013)
